Laboratory results taken from ChEMBL document CHEMBL2203173 (J Med Chem, 2012).

Legend:
[1] = system: Mus musculus; test: Toxicity in BALB/c nu/nu mouse xenografted with human DMS53 cells assessed as change in spleen weight at 10 mg/kg, po administered for 3 times a week measured after 20 days; assay type: organism-based, DMS-53; design: dose 10 mg/kg, route oral; conditions: in vivo, 480 h
Method in brief: (§1)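 DMS-53 xenograft nude mice were gavaged 3 times/week in 30% propylene glycol/saline vehicle for 20 days and then sacrificed. Organ weights and histology of spleen, kidney, liver, heart, lungs and brain were compared with vehicle controls. n = 6-11 mice/condition.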

[2] = Toxicity in po dosed BALB/c nu/nu mouse xenografted with human DMS53 cells measured for 28 days; assay type: organism-based, DMS-53; conditions: in vivo
Method in brief: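 Oral dose-range-finding study to set the maximum tolerated dose in nude mice bearing DMS-53 tumors, with dosing over a 28-day treatment period.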

[3] = system: Mus musculus; test: Cardiotoxicity in human DMS53 cells xenografted BALB/c nu/nu mouse at 10 mg/kg, po administered for 3 times a week measured after 20 days; assay type: toxicity, organism-based, DMS-53; design: dose 10 mg/kg, route oral; conditions: in vivo, 480 h
Method in brief: (§2)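 DMS-53 xenograft nude mice given oral gavage 3 times/week in 30% propylene glycol/saline for 20 days. Heart sections taken after 20 days were stained with Gomori Trichrome for fibrosis and viewed at 100×. Other organs were examined histologically.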

[4] = system: Mus musculus; test: Cardiotoxicity in BALB/c nu/nu mouse xenografted with human DMS53 cells at 7.5 mg/kg, po administered for 3 times a week measured after 20 days; assay type: toxicity, organism-based, DMS-53; design: dose 7.5 mg/kg, route oral; conditions: in vivo, 480 h; method in brief: as §2
[5] = system: Mus musculus; test: Toxicity in BALB/c nu/nu mouse xenografted with human DMS53 cells assessed as cardiac fibrosis at 20 mg/kg, po administered for 3 times a week measured after 20 days using Gomori Trichrome stain; assay type: organism-based, Heart, DMS-53; design: dose 20 mg/kg, route oral; conditions: in vivo, 480 h; method in brief: as §2
[6] = system: Mus musculus; test: Toxicity in BALB/c nu/nu mouse xenografted with human DMS53 cells assessed as cardiac fibrosis at 7.5 mg/kg, po administered for 3 times a week measured after 20 days using Gomori Trichrome stain; assay type: organism-based, Heart, DMS-53; design: dose 7.5 mg/kg, route oral; conditions: in vivo, 480 h; method in brief: as §2
[7] = system: Mus musculus; test: Toxicity in BALB/c nu/nu mouse xenografted with human DMS53 cells assessed as change in brain histology at 20 mg/kg, po administered for 3 times a week measured after 20 days; assay type: organism-based, DMS-53; design: dose 20 mg/kg, route oral; conditions: in vivo, 480 h
Method in brief: (§3)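 Nude mice bearing DMS-53 xenografts gavaged 3 times/week for 20 days, vehicle 30% propylene glycol/saline, vehicle controls, n = 6-11 mice/condition. Sacrifice on day 20. Organ weights and hematological indices recorded. Spleen, kidney, liver, heart, lungs and brain examined histologically, hearts stained with Gomori Trichrome for fibrosis.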

[8] = system: Mus musculus; test: Toxicity in BALB/c nu/nu mouse xenografted with human DMS53 cells assessed as change in brain histology at 10 mg/kg, po administered for 3 times a week measured after 20 days; assay type: organism-based, DMS-53; design: dose 10 mg/kg, route oral; conditions: in vivo, 480 h; method in brief: as §3
[9] = system: Mus musculus; test: Toxicity in BALB/c nu/nu mouse xenografted with human DMS53 cells assessed as change in brain histology at 7.5 mg/kg, po administered for 3 times a week measured after 20 days; assay type: organism-based, DMS-53; design: dose 7.5 mg/kg, route oral; conditions: in vivo, 480 h; method in brief: as §3
[10] = system: Mus musculus; test: Toxicity in BALB/c nu/nu mouse xenografted with human DMS53 cells assessed as change in lungs histology at 20 mg/kg, po administered for 3 times a week measured after 20 days; assay type: organism-based, DMS-53; design: dose 20 mg/kg, route oral; conditions: in vivo, 480 h; method in brief: as §3
[11] = system: Mus musculus; test: Toxicity in BALB/c nu/nu mouse xenografted with human DMS53 cells assessed as change in lungs histology at 10 mg/kg, po administered for 3 times a week measured after 20 days; assay type: organism-based, DMS-53; design: dose 10 mg/kg, route oral; conditions: in vivo, 480 h; method in brief: as §3
[12] = system: Mus musculus; test: Toxicity in BALB/c nu/nu mouse xenografted with human DMS53 cells assessed as change in lungs histology at 7.5 mg/kg, po administered for 3 times a week measured after 20 days; assay type: organism-based, DMS-53; design: dose 7.5 mg/kg, route oral; conditions: in vivo, 480 h; method in brief: as §1
[13] = system: Mus musculus; test: Toxicity in BALB/c nu/nu mouse xenografted with human DMS53 cells assessed as change in heart histology at 20 mg/kg, po administered for 3 times a week measured after 20 days; assay type: organism-based, DMS-53; design: dose 20 mg/kg, route oral; conditions: in vivo, 480 h; method in brief: as §3
[14] = system: Mus musculus; test: Toxicity in BALB/c nu/nu mouse xenografted with human DMS53 cells assessed as change in heart histology at 10 mg/kg, po administered for 3 times a week measured after 20 days; assay type: organism-based, DMS-53; design: dose 10 mg/kg, route oral; conditions: in vivo, 480 h; method in brief: as §3
[15] = system: Mus musculus; test: Toxicity in BALB/c nu/nu mouse xenografted with human DMS53 cells assessed as change in heart histology at 7.5 mg/kg, po administered for 3 times a week measured after 20 days; assay type: organism-based, DMS-53; design: dose 7.5 mg/kg, route oral; conditions: in vivo, 480 h; method in brief: as §3
[16] = system: Mus musculus; test: Toxicity in BALB/c nu/nu mouse xenografted with human DMS53 cells assessed as change in liver histology at 20 mg/kg, po administered for 3 times a week measured after 20 days; assay type: organism-based, DMS-53; design: dose 20 mg/kg, route oral; conditions: in vivo, 480 h; method in brief: as §3
[17] = system: Mus musculus; test: Cardiotoxicity in human DMS53 cells xenografted BALB/c nu/nu mouse at 20 mg/kg, po administered for 3 times a week measured after 20 days; assay type: toxicity, organism-based, DMS-53; design: dose 20 mg/kg, route oral; conditions: in vivo, 480 h; method in brief: as §2
[18] = system: Mus musculus; test: Toxicity in BALB/c nu/nu mouse xenografted with human DMS53 cells assessed as change in liver histology at 10 mg/kg, po administered for 3 times a week measured after 20 days; assay type: organism-based, DMS-53; design: dose 10 mg/kg, route oral; conditions: in vivo, 480 h; method in brief: as §3
[19] = system: Mus musculus; test: Toxicity in BALB/c nu/nu mouse xenografted with human DMS53 cells assessed as change in liver histology at 7.5 mg/kg, po administered for 3 times a week measured after 20 days; assay type: organism-based, DMS-53; design: dose 7.5 mg/kg, route oral; conditions: in vivo, 480 h; method in brief: as §3
[20] = system: Mus musculus; test: Toxicity in BALB/c nu/nu mouse xenografted with human DMS53 cells assessed as change in kidney histology at 20 mg/kg, po administered for 3 times a week measured after 20 days; assay type: organism-based, DMS-53; design: dose 20 mg/kg, route oral; conditions: in vivo, 480 h; method in brief: as §3
[21] = system: Mus musculus; test: Toxicity in BALB/c nu/nu mouse xenografted with human DMS53 cells assessed as change in kidney histology at 10 mg/kg, po administered for 3 times a week measured after 20 days; assay type: organism-based, DMS-53; design: dose 10 mg/kg, route oral; conditions: in vivo, 480 h; method in brief: as §3
[22] = system: Mus musculus; test: Toxicity in BALB/c nu/nu mouse xenografted with human DMS53 cells assessed as change in kidney histology at 7.5 mg/kg, po administered for 3 times a week measured after 20 days; assay type: organism-based, DMS-53; design: dose 7.5 mg/kg, route oral; conditions: in vivo, 480 h; method in brief: as §3
[23] = system: Mus musculus; test: Toxicity in BALB/c nu/nu mouse xenografted with human DMS53 cells assessed as change in spleen histology at 20 mg/kg, po administered for 3 times a week measured after 20 days; assay type: organism-based, DMS-53; design: dose 20 mg/kg, route oral; conditions: in vivo, 480 h; method in brief: as §1
[24] = system: Mus musculus; test: Toxicity in BALB/c nu/nu mouse xenografted with human DMS53 cells assessed as change in spleen histology at 10 mg/kg, po administered for 3 times a week measured after 20 days; assay type: organism-based, DMS-53; design: dose 10 mg/kg, route oral; conditions: in vivo, 480 h; method in brief: as §1
[25] = system: Mus musculus; test: Toxicity in BALB/c nu/nu mouse xenografted with human DMS53 cells assessed as change in spleen histology at 7.5 mg/kg, po administered for 3 times a week measured after 20 days; assay type: organism-based, DMS-53; design: dose 7.5 mg/kg, route oral; conditions: in vivo, 480 h; method in brief: as §1
[26] = system: Mus musculus; test: Toxicity in BALB/c nu/nu mouse xenografted with human DMS53 cells assessed as change in hematocrit level at 10 mg/kg, po administered for 3 times a week measured after 20 days; assay type: organism-based, DMS-53; design: dose 10 mg/kg, route oral; conditions: in vivo, 480 h; method in brief: as §3
[27] = system: Mus musculus; test: Toxicity in BALB/c nu/nu mouse xenografted with human DMS53 cells assessed as change in hemoglobin level at 10 mg/kg, po administered for 3 times a week measured after 20 days; assay type: organism-based, DMS-53; design: dose 10 mg/kg, route oral; conditions: in vivo, 480 h; method in brief: as §3
[28] = system: MRC5; test: Antiproliferative activity at human MRC5 cells after 72 hrs by MTT assay; assay type: functional, cell-based; conditions: MRC5, 72 h
[29] = system: A549; test: Antiproliferative activity at human A549 cells after 72 hrs by MTT assay; assay type: functional, cell-based
[30] = system: DMS-53; test: Antiproliferative activity at human DMS53 cells after 72 hrs by MTT assay; assay type: functional, cell-based; conditions: Homo sapiens, DMS-53, 72 h
[31] = system: Mus musculus; test: Toxicity in BALB/c nu/nu mouse xenografted with human DMS53 cells assessed as change in heart weight at 10 mg/kg, po administered for 3 times a week measured after 20 days; assay type: organism-based, DMS-53; design: dose 10 mg/kg, route oral; conditions: in vivo, 480 h; method in brief: as §3

| Structure (SMILES) | Activity [1] | MTD at 672 h [2] | Activity [3] | Activity [4] | Activity [5] | Activity [6] | Activity [7] | Activity [8] | Activity [9] | Activity [10] | Activity [11] | Activity [12] | Activity [13] | Activity [14] | Activity [15] | Activity [16] | Activity [17] | Activity [18] | Activity [19] | Activity [20] | further results |
| --- | --- | --- | --- | --- | --- | --- | --- | --- | --- | --- | --- | --- | --- | --- | --- | --- | --- | --- | --- | --- | --- |
| CN(C(=S)NN=C(c1ccccn1)c1ccccn1)C1CCCCC1.Cl | Non-toxic | 20 mg/kg | Non-toxic | Non-toxic | Non-toxic | Non-toxic | Non-toxic | Non-toxic | Non-toxic | Non-toxic | Non-toxic | Non-toxic | Non-toxic | Non-toxic | Non-toxic | Non-toxic | Non-toxic | Non-toxic | Non-toxic | Non-toxic | Activity [21]: Non-toxic; Activity [22]: Non-toxic; Activity [23]: Non-toxic; Activity [24]: Non-toxic; Activity [25]: Non-toxic; Activity [26]: Non-toxic; Activity [27]: Non-toxic; IC50 [28]: > 10000 nM; IC50 ([29]; Homo sapiens, A549, 72 h): 4 nM; IC50 [30]: 7 nM; Activity [31]: Non-toxic |
| CCN(C)C(=S)NN=C(c1ccccn1)c1ccccn1.Cl | Non-toxic | 10 mg/kg | Non-toxic | Non-toxic | Non-toxic | Non-toxic | Non-toxic | Non-toxic | Non-toxic | Non-toxic | Non-toxic | Non-toxic | Non-toxic | Non-toxic | Non-toxic | Non-toxic | Non-toxic | Non-toxic | Non-toxic | Non-toxic | Activity [21]: Non-toxic; Activity [22]: Non-toxic; Activity [23]: Non-toxic; Activity [24]: Non-toxic; Activity [25]: Non-toxic; Activity [26]: Toxic; Activity [27]: Toxic; IC50 [28]: > 10000 nM; IC50 ([29]; a549): 1 nM; IC50 [30]: 6 nM; Activity [31]: Toxic |
